Experiments:
[1] = type: in vitro ADME, mouse
Procedure, shortened: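 Mouse epidermis punches (C57BL/6-type, ≈6 mm diameter, 1 mm thick) incubated with test compound at 4.85 μM in PBS for 24 h. Supernatant sampled over time, diluted 100-fold, added to a group-I S. aureus agr YFP reporter strain making native AIP. Fluorescence normalized to vehicle (100%) and media (0%) controls, n=3 independent experiments; remaining active compound estimated from an earlier dose-response curve.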

S. aureus = assay: murine open-wound model of S. aureus infection; type: in vivo, mouse; conditions: even at relatively high concentrations (e.g. 10 μM)

For AIP-III D4A, which “loss of active compound” value ([1]; after 24 h with mouse tissue in PBS, start 4.85 μM) is on record?
The value was ~ 95%.

What about the “loss of inhibitory activity in the absence of mouse tissue” value ([1]; control without tissue, 24 hr) of the same substance?
Its value is “no loss of inhibitory activity”.

And the “loss of activity with heat-treated tissue” value ([1]; tissue sample heat treated at 80 °C for 15 min before addition of compound)?
The value was “loss of activity could be prevented”.

What about the “benefit on wound healing” value (S. aureus) of the same substance?
Its value is “only a limited benefit on wound healing”.
